“Also recorded” adds a separate entry of the source.
How the values were obtained:
[1] = 30 °C and pH 7.0; cited from earlier work
[2] = Stability of 3ketoLG in acid; format: physicochemical; details: 100 °C, 1 h
How it was run: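 Test ketosugar at 10 mM is dissolved in HCl (1, 10 or 100 mM) and held at 100 °C for 1 h. After cooling, samples are diluted 1:20 in water. Remaining ketosugar is quantified by HPLC (50 µL injection) on a KS-801 column with water eluent and charged-aerosol detection.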

[3] = Solubility in aqueous solution; format: physicochemical; details: aqueous solution / reaction mixture
[4] = Heat treatment of 3ketoLG and 3ketoMeβGlc in sodium phosphate buffer, HPLC; format: physicochemical; details: sodium phosphate buffer 50 mM, pH 8.0, 60 min at 60 °C
How it was run: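 Samples are analysed by HPLC on a Shodex SUGAR KS-801 column (8.0 × 300 mm). Water is the eluent at 1 mL/min and 60 °C, with corona charged-aerosol detection. Chromatograms taken before and after heat treatment are compared.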

[5] = Stability of 3ketoLG in buffer; format: physicochemical; details: for k: 10 mM 3ketoLG; for Ea: linear regression of the Arrhenius equation
How it was run: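 Ketosugar is incubated at 30–70 °C in 50 mM sodium phosphate or 50 mM sodium acetate (pH 4.0, 5.0) buffers. At each time point, aliquots are diluted 1:20 into 1 mM acetic acid and quantified by HPLC. k comes from a single-exponential fit of the time course, and t1/2 = ln2/k. Ea at each pH comes from linear Arrhenius regression.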

[6] = biological target: pyranose oxidase (P2O) (Trametes versicolor, UniProt P79076); test: Measurement of P2O activity; format: biochemical, Coriolus sp.; details: for Km: P2O, LG: linear S–V relationship between 4 and 40 mM
[7] = substrate 10 mM, 30 °C, MOPS-Na buffer 25 mM, pH 7.5

SMILES: O=C1CO[C@H](CO)[C@@H](O[C@@H]2O[C@H](CO)[C@@H](O)[C@H](O)[C@H]2O)[C@@H]1O [1,5-anhydro-4-O-β-D-glucopyranosyl-D-fructose]
- half-life [1]: 17 h

SMILES: O=C1[C@@H](O)[C@@H]2OC[C@@H](O2)[C@H]1O [3ketoLG, 1,6-anhydro-β-D-ribo-hexopyranos-3-ulose]
- Decrease of 3ketoLG ([2]; 1 mM HCl): No significant decrease
- 3ketoLG remained ([2]; 100 mM HCl): > 90%
- Solubility [3]: poor solubility; also recorded: low solubility
- Change on heat treatment (HPLC) [4]: significantly decreased
- k ([5]; pH 4.0, 70 °C, sodium acetate buffer 50 mM): 0.062 ± 0.002 h⁻¹
- k ([5]; pH 5.0, 70 °C, sodium acetate buffer 50 mM): 0.20 ± 0.01 h⁻¹
- k ([5]; pH 6.0, 40 °C, sodium phosphate buffer 50 mM): 0.028 ± 0.003 h⁻¹
- k ([5]; pH 6.0, 50 °C, sodium phosphate buffer 50 mM): 0.085 ± 0.005 h⁻¹
- k ([5]; pH 6.0, 60 °C, sodium phosphate buffer 50 mM): 0.32 ± 0.04 h⁻¹
- k ([5]; pH 6.0, 70 °C, sodium phosphate buffer 50 mM): 1.0 ± 0.1 h⁻¹
- Ea ([5]; pH 6.0): 26.1 kcal/mol
- k ([5]; pH 7.0, 30 °C, sodium phosphate buffer 50 mM): 0.043 ± 0.003 h⁻¹
- k ([5]; pH 7.0, 40 °C, sodium phosphate buffer 50 mM): 0.13 ± 0.01 h⁻¹
- k ([5]; pH 7.0, 50 °C, sodium phosphate buffer 50 mM): 0.33 ± 0.02 h⁻¹
- k ([5]; pH 7.0, 60 °C, sodium phosphate buffer 50 mM): 1.7 ± 0.1 h⁻¹
- k ([5]; pH 7.0, 70 °C, sodium phosphate buffer 50 mM): 4.4 ± 0.1 h⁻¹
- Ea ([5]; pH 7.0): 24.4 kcal/mol
- k ([5]; pH 8.0, 30 °C, sodium phosphate buffer 50 mM): 0.083 ± 0.005 h⁻¹
- k ([5]; pH 8.0, 40 °C, sodium phosphate buffer 50 mM): 0.21 ± 0.02 h⁻¹
- k ([5]; pH 8.0, 50 °C, sodium phosphate buffer 50 mM): 0.57 ± 0.03 h⁻¹
- k ([5]; pH 8.0, 60 °C, sodium phosphate buffer 50 mM): 3.0 ± 0.1 h⁻¹
- k ([5]; pH 8.0, 70 °C, sodium phosphate buffer 50 mM): 9.1 ± 0.4 h⁻¹
- Ea ([5]; pH 8.0): 24.9 kcal/mol

SMILES: OC[C@H]1OC(O)[C@H](O)[C@@H](O)[C@@H]1O (stereo partly drawn) [D-glucose]
- Km [6]: 1000 µM
- Specific activity of P2O [6, 7]: 5.1 U/mg-solid
- Specific activity of P2O relative to D-glucose ([6]; substrate 10 mM, 30 °C, MOPS-Na buffer 25 mM, pH 7.5, D-glucose = 100 %): 100%

SMILES: O[C@@H]1[C@@H](O)[C@@H]2OC[C@@H](O2)[C@H]1O [LG, 1,6-anhydro-β-D-glucopyranose]
- Km [6]: > 40000 µM
- Specific activity of P2O [6, 7]: 0.018 U/mg-solid

SMILES: O=C[C@H](O)[C@@H](O)[C@H](O[C@@H]1O[C@H](CO)[C@@H](O)[C@H](O)[C@H]1O)[C@H](O)CO [cellobiose]
- Oxidation by P2O [6]: did not oxidize

SMILES: COC1OC(CO)C(O)C(O)C1O [methyl-α-D-glucopyrnaoside]
- Oxidation by P2O [6]: did not oxidize

Source: publication PMC8056934 (Journal of Applied Glycoscience, 2017)
